Assay results published in ChEMBL document CHEMBL1139361, “Comparative positron-emission tomography (PET) imaging and phototherapeutic potential of 124I- labeled methyl- 3-(1'-iodobenzyloxyethyl)pyropheophorbide-a vs the corresponding glucose and galactose conjugates” (J Med Chem, 2009).
Activity calls are given as the source filed them. The rule behind the calls is not given here.

Assays:
RIF [1] = assay: Antitumor activity against mouse RIF cells xenografted in C3H/HeJ mouse at 0.50 umol/kg, iv irradiated for 30 mins measured after 24 hrs by photodynamic therapy; assay type: functional, organism-based; conditions: tested as the 124I-labelled form
Summary of the method: (§1)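 Female C3H/HeJ mice given 2×10^5 RIF cells intradermally on flank; tumors grown to 4–5 mm diameter. Hair removed, photosensitizer injected iv (0.5, 1.0, 1.5 μmol/kg; five mice/group). At 24 h, unanesthetized restrained mice irradiated over 1 cm² with dye laser, 665 nm, 75 mW/cm², 135 J/cm² (30 min). Daily observation for weight loss, scabbing, regrowth and deaths; sacrifice at 400 mm^3; tumor-free status followed to day 60.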

[2] = Biodistribution in tumor of iv dosed BALB/c mouse bearing mouse Colon-26 cells assessed as relative uptake value after 48 hrs by PET imaging; assay type: ADME, organism-based, Neoplasm; conditions: in vivo
[3] = Biodistribution in tumor of iv dosed C3H/HeJ mouse bearing mouse RIF cells assessed as relative uptake value after 3 days by PET imaging; assay type: ADME, organism-based, Neoplasm; conditions: in vivo, 72 h
[4] = Ratio of drug level in tumor to liver of iv dosed C3H/HeJ mouse bearing mouse RIF cells after 48 hrs; assay type: ADME, organism-based; conditions: in vivo
Summary of the method: (§2)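 RIF-bearing C3H mice given ¹²⁴I-labeled photosensitizer (15–200 μCi, tail vein, in saline with 10% ethanol). 3–4 mice killed at each time point, tumor and liver weighed and gamma-counted. Uptake expressed as %ID/g, and tumor to liver ratio taken from the %ID/g values.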

[5] = Ratio of drug level in tumor to liver of iv dosed C3H/HeJ mouse bearing mouse RIF cells after 24 hrs; assay type: ADME, organism-based; conditions: in vivo; summary of the method: as §2
RIF [6] = assay: Antitumor activity against mouse RIF cells xenografted in C3H/HeJ mouse assessed as increase in photosensitizing ability at 1.5 umol/kg, iv irradiated for 30 mins measured after 60 days photodynamic therapy; assay type: functional, organism-based; conditions: tested as the 124I-labelled form; summary of the method: as §1
Mus musculus [7] = assay: Toxicity in C3H/HeJ mouse xenografted with mouse RIF cells at 1.5 umol/kg, iv irradiated for 30 mins measured after 24 hrs photodynamic therapy; assay type: organism-based; conditions: in vivo; summary of the method: as §1
Mus musculus [8] = assay: Toxicity in C3H/HeJ mouse xenografted with mouse RIF cells at 1 umol/kg, iv irradiated for 30 mins measured after 24 hrs photodynamic therapy; assay type: organism-based; conditions: in vivo; summary of the method: as §1
[9] = Biodistribution in tumor of iv dosed C3H/HeJ mouse bearing mouse RIF cells after 72 hrs; assay type: ADME, organism-based, Neoplasm; conditions: read-out: Drug uptake
Summary of the method: (§3)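 ¹²⁴I-labeled photosensitizer formulated in saline with 10% ethanol, 15–200 μCi via tail vein into C3H mice bearing RIF tumors (3×10^5 cells sc in axilla, 4–5 mm) or BALB/c mice bearing Colon-26 tumors. 3–4 mice per time point killed at 24, 48, 72, 96 h. Tumor and organs weighed and gamma-counted; uptake given as %ID/g, mean of group.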

[10] = Biodistribution in tumor of iv dosed BALB/c mouse bearing mouse Colon-26 cells after 48 hrs; assay type: ADME, organism-based, Neoplasm; conditions: read-out: Drug uptake; summary of the method: as §3
[11] = Biodistribution in tumor of iv dosed C3H/HeJ mouse bearing mouse RIF cells after 24 hrs; assay type: ADME, organism-based, Neoplasm; conditions: read-out: Drug uptake; summary of the method: as §3
[12] = Biodistribution in tumor of iv dosed BALB/c mouse bearing mouse Colon-26 cells after 24 hrs; assay type: ADME, organism-based, Neoplasm; conditions: read-out: Drug uptake; summary of the method: as §3
[13] = Biodistribution in tumor of iv dosed C3H/HeJ mouse bearing mouse RIF cells after 96 hrs; assay type: ADME, organism-based, Neoplasm; conditions: read-out: Drug uptake; summary of the method: as §3
[14] = Biodistribution in tumor of iv dosed BALB/c mouse bearing mouse Colon-26 cells after 72 hrs; assay type: ADME, organism-based, Neoplasm; conditions: read-out: Drug uptake; summary of the method: as §3
[15] = Biodistribution in tumor of iv dosed C3H/HeJ mouse bearing mouse RIF cells after 48 hrs; assay type: ADME, organism-based, Neoplasm; conditions: read-out: Drug uptake; summary of the method: as §3
[16] = Biodistribution in tumor of iv dosed BALB/c mouse bearing mouse Colon-26 cells after 96 hrs; assay type: ADME, organism-based, Neoplasm; conditions: read-out: Drug uptake; summary of the method: as §3

CCC1=C(C)c2cc3[nH]c(cc4nc(c5c6[nH]c(cc1n2)c(C)c6C(=O)C5)[C@@H](CCC(=O)N[C@@H]1O[C@H](CO)[C@H](O)[C@H](O)[C@H]1O)[C@@H]4C)c(C)c3C(C)OCc1cccc(I)c1 (stereo partly specified)
Activity (RIF [1]): inactive

OC[C@H]1O[C@@H](O)[C@H]([18F])[C@@H](O)[C@@H]1O [FLUDEOXYGLUCOSE-F18]
Activity [2]: 4
Activity [3]: 0.035

CCC1=C(C)c2cc3[nH]c(cc4nc(c5c6[nH]c(cc1n2)c(C)c6C(=O)C5)[C@@H](CCC(=O)N[C@@H]1[C@@H](O)[C@H](O)[C@@H](CO)O[C@H]1O)[C@@H]4C)c(C)c3C(C)OCc1cccc([124I])c1 (stereo partly specified)
Ratio [4]: 0.13
Ratio [5]: 0.08

CCC1=C(C)c2cc3[nH]c(cc4nc(c5c6[nH]c(cc1n2)c(C)c6C(=O)C5)[C@@H](CCC(=O)OC)[C@@H]4C)c(C)c3C(C)OCc1cccc(I)c1 (stereo partly specified)
Activity (RIF [1]): inactive
Activity (RIF [6]): Active

CCC1=C(C)c2cc3[nH]c(cc4nc(c5c6[nH]c(cc1n2)c(C)c6C(=O)C5)[C@@H](CCC(=O)N[C@@H]1O[C@H](CO)[C@H](O)[C@H](O)[C@H]1O)[C@@H]4C)c(C)c3C(C)OCc1cccc([124I])c1 (stereo partly specified)
Activity (Mus musculus [7]): Toxic
Ratio [4]: 0.06
Ratio [5]: 0.05
Activity (Mus musculus [8]): Toxic

CCC1=C(C)c2cc3[nH]c(cc4nc(c5c6[nH]c(cc1n2)c(C)c6C(=O)C5)[C@@H](CCC(=O)OC)[C@@H]4C)c(C)c3C(C)OCc1cccc([124I])c1 (stereo partly specified)
tissue uptake at 72 h [9]: 0.8 %ID/g
Ratio [4]: 0.56
tissue uptake at 48 h [10]: 4.4 %ID/g
Ratio [5]: 0.32
tissue uptake at 24 h [11]: 4.1 %ID/g
tissue uptake at 24 h [12]: 4.6 %ID/g
tissue uptake at 96 h [13]: 0.6 %ID/g
tissue uptake at 72 h [14]: 2.5 %ID/g
tissue uptake at 48 h [15]: 2.1 %ID/g
tissue uptake at 96 h [16]: 2 %ID/g
